Ki data for 15 molecules are collected here from ChEMBL document CHEMBL1128644, “(+/-)-(N-alkylamino)benzazepine analogs: novel dopamine D1 receptor antagonists” (J Med Chem, 1995).

A value given as a limit tells only on which side of the number the result lay.

One assay addresses D(2) dopamine receptor (Rattus norvegicus, UniProt P61169). As to the kind of experiment: Binding affinity against Dopamine receptor D2 from rat striatal membranes, using [3H]sulpiride as radioligand. In short, it runs like this:
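Rat (male Sprague–Dawley, 200–250 g) caudate putamen membranes, freshly prepared in 50 mM Tris pH 7.4 and washed by centrifugation. Incubation with 3 nM [³H]sulpiride (final) for 30 min at 37 °C, in triplicate. Nonspecific binding defined with 10 μM sulpiride. Filtration, scintillation counting, Ki by LIGAND; at least three determinations.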

The next assay concerns the target D(1A) dopamine receptor (Rattus norvegicus, UniProt P18901).

D(2) dopamine receptor, sequence (P61169 whole entry): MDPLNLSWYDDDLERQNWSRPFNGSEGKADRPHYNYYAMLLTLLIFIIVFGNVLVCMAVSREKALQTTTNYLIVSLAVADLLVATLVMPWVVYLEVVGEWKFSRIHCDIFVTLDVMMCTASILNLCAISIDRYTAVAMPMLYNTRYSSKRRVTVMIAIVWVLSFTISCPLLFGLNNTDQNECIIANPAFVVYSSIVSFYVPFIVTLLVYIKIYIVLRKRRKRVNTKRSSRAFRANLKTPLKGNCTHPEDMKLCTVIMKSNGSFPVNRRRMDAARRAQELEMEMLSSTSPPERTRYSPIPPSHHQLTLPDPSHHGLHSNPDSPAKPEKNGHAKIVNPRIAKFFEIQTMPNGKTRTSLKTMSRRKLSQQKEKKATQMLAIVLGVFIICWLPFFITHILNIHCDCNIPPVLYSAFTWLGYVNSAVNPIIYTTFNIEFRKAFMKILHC
D(1A) dopamine receptor, sequence (P18901 whole entry): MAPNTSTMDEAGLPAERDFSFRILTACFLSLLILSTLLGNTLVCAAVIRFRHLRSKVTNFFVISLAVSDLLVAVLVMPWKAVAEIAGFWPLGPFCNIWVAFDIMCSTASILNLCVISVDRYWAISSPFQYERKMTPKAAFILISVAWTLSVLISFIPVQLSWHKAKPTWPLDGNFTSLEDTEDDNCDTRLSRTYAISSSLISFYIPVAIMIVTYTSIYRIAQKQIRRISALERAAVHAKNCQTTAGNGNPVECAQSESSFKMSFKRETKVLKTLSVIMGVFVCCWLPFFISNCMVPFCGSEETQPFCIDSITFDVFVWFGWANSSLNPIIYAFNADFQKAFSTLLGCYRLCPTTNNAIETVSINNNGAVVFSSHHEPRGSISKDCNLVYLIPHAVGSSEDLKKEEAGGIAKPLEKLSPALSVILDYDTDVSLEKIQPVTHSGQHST

The term Ki denotes the equilibrium dissociation constant of an inhibitor or competing ligand from its target. Low values mean higher affinity, high ones lower affinity. Regarding `CNCCCCCCN1CCc2cc(Cl)c(O)cc2C(c2ccccc2)C1` (centres undefined), the values for the Ki on D(2) dopamine receptor and at D(1A) dopamine receptor were 3570 nM and 75.7 nM, respectively.

With `CN(C)CCCCCCN1CCc2cc(Cl)c(O)cc2C(c2ccccc2)C1` (centres undefined), the Ki was found to be 3450 nM on D(2) dopamine receptor and 49.3 nM at D(1A) dopamine receptor.

For `CN(C)CCCCN1CCc2cc(Cl)c(O)cc2C(c2ccccc2)C1` (centres undefined), the figures for the Ki on D(2) dopamine receptor and on D(1A) dopamine receptor were 4130 nM and 811 nM, respectively.

Take `CCCCN1CCc2cc(Cl)c(O)cc2C(c2ccccc2)C1` (centres undefined): the Ki at D(2) dopamine receptor came to 2360 nM; at D(1A) dopamine receptor it was 634 nM.

On to `COc1cc2c(cc1Cl)CCN(CCCCN(C)C)CC2c1ccccc1` (centres undefined), for which the results for the Ki at D(2) dopamine receptor and at D(1A) dopamine receptor were 9150 nM and above 10000 nM, respectively.

As for `COc1cc2c(cc1OC)C(c1ccccc1)CN(CCCCN(C)C)CC2` (centres undefined), the Ki on D(2) dopamine receptor and at D(1A) dopamine receptor was above 10000 nM throughout.

Take `NCCCCN1CCc2cc(Cl)c(O)cc2C(c2ccccc2)C1` (centres undefined): the values for the Ki on D(2) dopamine receptor and at D(1A) dopamine receptor were 4280 nM and 75 nM, respectively.

As to `CN(C)CCCCN1CCc2cc(Br)c(O)cc2C(c2ccccc2)C1` (centres undefined), the Ki at D(2) dopamine receptor was above 10000 nM; on D(1A) dopamine receptor it was 1490 nM.

Regarding `COc1cc2c(cc1Br)CCN(CCCCN(C)C)CC2c1ccccc1` (centres undefined), the Ki at D(2) dopamine receptor was 2490 nM; on D(1A) dopamine receptor, above 10000 nM.

On to `CN(C)CCCCN1CCc2cc(O)c(O)cc2C(c2ccccc2)C1` (centres undefined), for which the Ki is above 10000 nM on D(2) dopamine receptor and 4820 nM on D(1A) dopamine receptor.

`O=CNCCCCCCN1CCc2cc(Cl)c(O)cc2C(c2ccccc2)C1` (centres undefined): the figures for the Ki at D(2) dopamine receptor and on D(1A) dopamine receptor were 2030 nM and 553 nM, respectively.

Turning to `NCCCCCCN1CCc2cc(Cl)c(O)cc2C(c2ccccc2)C1` (centres undefined), the Ki was found to be 2490 nM at D(2) dopamine receptor and 321 nM on D(1A) dopamine receptor.

`BC#N.CN(C)CCCCCCN1CCc2cc(Cl)c(O)cc2C(c2ccccc2)C1` (centres undefined) came in with a Ki on D(1A) dopamine receptor of 142 nM.

For the molecule `NCCCC(=O)N1CCc2cc(Cl)c(O)cc2C(c2ccccc2)C1` (centres undefined), the figures for the Ki at D(2) dopamine receptor and on D(1A) dopamine receptor were 7410 nM and 607 nM, respectively.

Turning to `CNCCCCN1CCc2cc(Cl)c(O)cc2C(c2ccccc2)C1` (centres undefined), the Ki at D(2) dopamine receptor was above 10000 nM; on D(1A) dopamine receptor it was 106 nM.
